Measured values reported in ChEMBL document CHEMBL3596098, “Insights into the interaction of negative allosteric modulators with the metabotropic glutamate receptor 5: discovery and computational modeling of a new series of ligands with nanomolar affinity” (Bioorg Med Chem, 2015).

Columns and labels:
[1] = target: T1, Metabotropic glutamate receptor 1 (Rattus norvegicus, UniProt P23385); experiment: Displacement of [3H]R214127 from rat cloned mGluR1 receptor expressed in CHO-T-Rex cells after 30 mins by liquid scintillation spectrometry; assay type: cell-based
Procedure, shortened: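 CHO T-REx cells stably expressing rat mGlu1, derepressed by 1 µg/mL tetracycline for 18 h. Nonspecific binding with 1 µM R214127. Filtration, scintillation counting. Ki by Cheng-Prusoff.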

[2] = target: Metabotropic glutamate receptor 5 (Rattus norvegicus, UniProt P31424); experiment: Displacement of [3H]MPEP from mGluR5 receptor in Sprague-Dawley rat forebrain membrane after 60 mins by liquid scintillation spectrometry
[3] = target: T2, Metabotropic glutamate receptor 5 (Homo sapiens, UniProt P41594); experiment: Negative allosteric modulatory activity at human cloned mGluR5 receptor expressed in CHO-T-Rex cells assessed as inhibiton of quisqualate-induced calcium mobilization treated 10 mins prior to agonist application by fluorescence analysis; assay type: functional, cell-based
Procedure, shortened: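 CHO T-REx cells expressing human mGlu5, induced 18 h with 3 ng/mL tetracycline and seeded at 80,000 cells/well. Loaded 1 h at 37 °C with 2 µM Fluo-4/AM in HBSS with 20 mM HEPES and 2.5 mM probenecid, then washed. Compound (0.5% DMSO final) added 10 min before quisqualate at its daily EC80. Peak minus basal fluorescence read every 1.5 s for 60 s.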
Target sequence in this assay (P41594 whole entry): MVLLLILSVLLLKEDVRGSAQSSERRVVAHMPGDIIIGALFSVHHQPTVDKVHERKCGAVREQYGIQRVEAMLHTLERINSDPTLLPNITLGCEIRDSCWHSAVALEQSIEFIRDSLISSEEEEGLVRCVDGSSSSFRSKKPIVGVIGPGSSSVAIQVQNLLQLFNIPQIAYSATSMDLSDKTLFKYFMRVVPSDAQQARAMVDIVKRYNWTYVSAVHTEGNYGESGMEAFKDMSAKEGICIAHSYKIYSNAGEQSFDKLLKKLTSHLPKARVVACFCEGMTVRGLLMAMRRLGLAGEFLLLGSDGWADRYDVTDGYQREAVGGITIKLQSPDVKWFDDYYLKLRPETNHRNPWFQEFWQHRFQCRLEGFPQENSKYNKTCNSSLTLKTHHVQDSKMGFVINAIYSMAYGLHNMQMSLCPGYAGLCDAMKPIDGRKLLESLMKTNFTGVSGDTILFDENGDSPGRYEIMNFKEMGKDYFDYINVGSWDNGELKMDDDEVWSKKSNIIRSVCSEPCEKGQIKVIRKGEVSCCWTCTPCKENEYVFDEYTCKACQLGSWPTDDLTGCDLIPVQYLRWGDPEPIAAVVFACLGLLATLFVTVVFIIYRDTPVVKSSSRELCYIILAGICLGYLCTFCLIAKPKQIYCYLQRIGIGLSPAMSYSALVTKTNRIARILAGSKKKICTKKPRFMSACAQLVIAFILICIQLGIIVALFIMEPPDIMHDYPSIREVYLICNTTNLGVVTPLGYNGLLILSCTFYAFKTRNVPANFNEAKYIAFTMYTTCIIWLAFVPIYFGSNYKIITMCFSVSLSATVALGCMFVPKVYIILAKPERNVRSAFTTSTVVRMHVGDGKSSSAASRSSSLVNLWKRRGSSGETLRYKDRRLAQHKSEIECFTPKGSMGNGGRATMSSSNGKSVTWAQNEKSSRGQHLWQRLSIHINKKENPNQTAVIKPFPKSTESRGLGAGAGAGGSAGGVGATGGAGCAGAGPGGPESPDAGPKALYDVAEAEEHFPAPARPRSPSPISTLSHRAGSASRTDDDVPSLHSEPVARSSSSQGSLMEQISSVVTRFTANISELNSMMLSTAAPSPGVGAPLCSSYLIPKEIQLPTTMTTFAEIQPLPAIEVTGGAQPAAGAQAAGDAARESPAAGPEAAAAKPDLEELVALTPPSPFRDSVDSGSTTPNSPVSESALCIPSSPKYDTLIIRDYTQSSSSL

[4] = target: T2, Metabotropic glutamate receptor 5; experiment: Displacement of [3H]MPEP from human cloned mGluR5 receptor expressed in CHO-T-Rex cells after 60 mins by liquid scintillation spectrometry; assay type: cell-based
Target sequence in this assay (P41594 whole entry): as above

[5] = target: T1, Metabotropic glutamate receptor 1; experiment: Negative allosteric modulatory activity at rat cloned mGluR1 receptor expressed in CHO-T-Rex cells assessed as inhibiton of quisqualate-induced calcium mobilization treated 10 mins prior to agonist application by fluorescence analysis; assay type: functional, cell-based
Procedure, shortened: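 CHO T-REx cells expressing rat mGlu1, induced 18 h with 10 ng/mL tetracycline and seeded at 80,000 cells/well. Loaded with 2 µM Fluo-4/AM (1 h, 37 °C, HBSS/HEPES/probenecid), then washed. Compound (0.5% DMSO final) given 10 min before quisqualate at its daily EC80. Peak minus basal fluorescence recorded over 60 s. Three independent experiments.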

[6] = target: T2, Metabotropic glutamate receptor 5; experiment: Non-competitive antagonist activity at human cloned mGluR5 receptor expressed in CHO-T-Rex cells assessed as inhibiton of quisqualate-induced calcium mobilization at 0.3 nM treated 10 mins prior to agonist application by fluorescence analysis; assay type: functional, cell-based
Target sequence in this assay (P41594 21-1212 limits assumed): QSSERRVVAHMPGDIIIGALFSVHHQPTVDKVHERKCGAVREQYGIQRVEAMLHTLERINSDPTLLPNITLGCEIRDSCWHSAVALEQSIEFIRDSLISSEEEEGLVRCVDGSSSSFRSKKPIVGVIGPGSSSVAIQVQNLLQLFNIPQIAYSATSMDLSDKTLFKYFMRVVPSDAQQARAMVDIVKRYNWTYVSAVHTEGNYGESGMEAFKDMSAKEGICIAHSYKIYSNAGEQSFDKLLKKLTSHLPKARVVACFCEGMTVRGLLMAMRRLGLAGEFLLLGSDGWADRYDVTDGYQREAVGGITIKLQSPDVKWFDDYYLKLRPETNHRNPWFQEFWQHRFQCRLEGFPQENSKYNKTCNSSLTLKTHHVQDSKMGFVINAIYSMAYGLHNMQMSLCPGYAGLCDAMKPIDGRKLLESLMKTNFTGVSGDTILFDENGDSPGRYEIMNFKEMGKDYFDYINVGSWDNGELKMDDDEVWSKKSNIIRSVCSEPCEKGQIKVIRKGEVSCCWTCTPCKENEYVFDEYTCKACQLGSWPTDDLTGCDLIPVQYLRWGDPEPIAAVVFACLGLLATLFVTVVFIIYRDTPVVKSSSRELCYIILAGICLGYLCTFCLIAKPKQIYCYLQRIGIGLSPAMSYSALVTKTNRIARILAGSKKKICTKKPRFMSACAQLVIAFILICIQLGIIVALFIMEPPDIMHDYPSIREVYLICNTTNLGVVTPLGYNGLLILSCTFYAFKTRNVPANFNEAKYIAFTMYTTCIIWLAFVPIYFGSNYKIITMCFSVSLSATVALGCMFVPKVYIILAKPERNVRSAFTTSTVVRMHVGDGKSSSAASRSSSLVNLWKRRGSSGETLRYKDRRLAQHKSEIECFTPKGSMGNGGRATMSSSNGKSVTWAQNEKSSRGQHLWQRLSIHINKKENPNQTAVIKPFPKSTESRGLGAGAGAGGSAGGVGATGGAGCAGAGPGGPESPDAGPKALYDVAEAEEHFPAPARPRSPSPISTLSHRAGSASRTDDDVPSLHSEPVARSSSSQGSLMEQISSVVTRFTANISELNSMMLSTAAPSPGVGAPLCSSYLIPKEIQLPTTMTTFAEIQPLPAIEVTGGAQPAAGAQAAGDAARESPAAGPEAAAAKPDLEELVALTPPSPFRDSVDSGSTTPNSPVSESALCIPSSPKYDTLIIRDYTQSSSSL

Metabotropic glutamate receptor 5 (Rattus norvegicus, UniProt P31424), sequence (P31424 whole entry): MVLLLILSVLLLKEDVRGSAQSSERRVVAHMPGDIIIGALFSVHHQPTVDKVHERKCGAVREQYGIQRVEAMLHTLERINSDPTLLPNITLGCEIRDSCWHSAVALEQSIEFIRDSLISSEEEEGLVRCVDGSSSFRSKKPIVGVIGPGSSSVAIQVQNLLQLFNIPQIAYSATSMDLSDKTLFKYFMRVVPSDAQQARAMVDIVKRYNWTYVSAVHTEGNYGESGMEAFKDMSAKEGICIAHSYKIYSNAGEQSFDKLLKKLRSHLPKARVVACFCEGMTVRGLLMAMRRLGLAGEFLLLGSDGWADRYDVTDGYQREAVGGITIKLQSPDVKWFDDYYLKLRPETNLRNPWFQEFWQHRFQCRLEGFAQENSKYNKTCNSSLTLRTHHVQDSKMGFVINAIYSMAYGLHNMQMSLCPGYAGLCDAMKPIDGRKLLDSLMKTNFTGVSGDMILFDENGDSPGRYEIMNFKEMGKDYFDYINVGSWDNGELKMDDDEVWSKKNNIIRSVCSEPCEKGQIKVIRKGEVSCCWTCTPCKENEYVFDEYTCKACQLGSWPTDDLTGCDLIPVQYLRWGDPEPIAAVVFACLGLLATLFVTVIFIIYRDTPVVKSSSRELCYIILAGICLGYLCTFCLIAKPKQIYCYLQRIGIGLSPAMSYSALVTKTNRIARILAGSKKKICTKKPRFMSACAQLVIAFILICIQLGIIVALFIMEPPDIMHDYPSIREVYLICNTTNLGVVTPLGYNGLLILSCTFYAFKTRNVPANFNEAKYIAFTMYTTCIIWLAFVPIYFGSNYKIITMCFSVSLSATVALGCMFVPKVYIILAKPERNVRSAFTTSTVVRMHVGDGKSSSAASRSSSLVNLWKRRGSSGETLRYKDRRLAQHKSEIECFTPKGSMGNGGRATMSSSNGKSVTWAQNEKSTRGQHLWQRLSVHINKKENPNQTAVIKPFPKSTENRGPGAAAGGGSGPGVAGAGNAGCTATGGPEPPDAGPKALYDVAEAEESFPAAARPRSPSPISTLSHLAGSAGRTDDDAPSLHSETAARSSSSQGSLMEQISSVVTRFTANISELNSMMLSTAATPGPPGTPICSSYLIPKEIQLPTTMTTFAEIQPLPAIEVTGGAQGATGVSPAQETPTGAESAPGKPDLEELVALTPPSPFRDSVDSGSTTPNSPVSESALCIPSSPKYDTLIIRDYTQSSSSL
T1 sequence (P23385 whole entry): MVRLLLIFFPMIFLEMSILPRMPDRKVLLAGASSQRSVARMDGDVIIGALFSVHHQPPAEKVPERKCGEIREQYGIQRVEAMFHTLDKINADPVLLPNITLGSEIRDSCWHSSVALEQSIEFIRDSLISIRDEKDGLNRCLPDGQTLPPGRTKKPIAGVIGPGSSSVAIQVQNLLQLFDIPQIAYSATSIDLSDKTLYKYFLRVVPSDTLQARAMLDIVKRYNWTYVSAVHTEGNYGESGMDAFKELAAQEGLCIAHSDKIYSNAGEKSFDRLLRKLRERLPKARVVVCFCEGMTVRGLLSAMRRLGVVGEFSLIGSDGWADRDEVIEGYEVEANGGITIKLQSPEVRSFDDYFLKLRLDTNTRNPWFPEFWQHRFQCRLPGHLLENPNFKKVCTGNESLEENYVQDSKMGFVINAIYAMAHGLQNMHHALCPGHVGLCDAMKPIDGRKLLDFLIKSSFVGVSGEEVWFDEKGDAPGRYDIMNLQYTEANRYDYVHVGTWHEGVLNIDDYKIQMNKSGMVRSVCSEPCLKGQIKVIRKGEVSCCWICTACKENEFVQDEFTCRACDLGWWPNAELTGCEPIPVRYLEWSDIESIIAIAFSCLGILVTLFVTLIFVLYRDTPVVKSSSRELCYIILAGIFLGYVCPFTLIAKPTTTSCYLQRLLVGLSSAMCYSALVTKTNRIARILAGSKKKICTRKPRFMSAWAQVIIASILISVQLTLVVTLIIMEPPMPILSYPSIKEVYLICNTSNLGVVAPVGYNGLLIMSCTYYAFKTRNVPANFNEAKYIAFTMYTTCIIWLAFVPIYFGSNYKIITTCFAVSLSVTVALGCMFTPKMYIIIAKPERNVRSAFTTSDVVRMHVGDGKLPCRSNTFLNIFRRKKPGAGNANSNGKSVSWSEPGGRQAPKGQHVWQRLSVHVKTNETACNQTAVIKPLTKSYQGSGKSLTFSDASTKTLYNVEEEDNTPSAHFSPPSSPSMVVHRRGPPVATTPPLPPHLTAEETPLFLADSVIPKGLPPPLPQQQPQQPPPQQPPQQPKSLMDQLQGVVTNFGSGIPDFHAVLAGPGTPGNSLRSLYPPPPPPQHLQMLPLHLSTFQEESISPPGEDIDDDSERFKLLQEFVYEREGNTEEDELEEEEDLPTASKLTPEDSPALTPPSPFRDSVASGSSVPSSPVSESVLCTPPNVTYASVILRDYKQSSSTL

SMILES | Ki [1] [nM] | Ki [2] [nM] | IC50 [3] [nM] | Ki [4] [nM] | IC50 [5] [nM] | inhibition [6] [%]
Cc1cccc(C#Cc2ccccc2)n1 | > 10000 | – | – | – | – | –
Cc1ccc([N+](=O)[O-])c(N2CCC(=CC#Cc3ccc(C#N)cn3)CC2)n1 | 190 | 0.4 | 1.3 | 0.3 | – | –
N#Cc1cc(Cl)cc(C#CC=C2CCN(c3ncccc3[N+](=O)[O-])CC2)c1 | > 1000 | – | – | 283 | – | –
O=[N+]([O-])c1cccnc1N1CCC(=CC#Cc2ccccn2)CC1 | 39.1 | 0.1 | 0.4 | 0.3 | 207 | –
Cc1cccc(C#CC=C2CCN(c3ccccc3[N+](=O)[O-])CC2)n1 | 70.7 | 0.2 | 10.4 | 0.3 | 551 | –
O=[N+]([O-])c1cccnc1N1CCN(CC#Cc2ccccc2)CC1 | > 1000 | 117 | – | 60.7 | – | –
O=C(c1cnc2ccccc2n1)N1CCN(c2ncccc2[N+](=O)[O-])CC1 | – | > 1000 | – | > 10000 | – | –
Cc1cccc(C#CC=C2CCN(c3ccccc3)CC2)n1 | – | 92 | 55 | 29.2 | – | –
Cc1cccc(C#CC=C2CCN(c3ncc(-c4ccccc4)cc3C#N)CC2)n1 | 443 | 2.9 | 9.7 | 0.5 | – | –
O=C(c1ccccc1-c1ccccc1)N1CCN(c2ncccc2[N+](=O)[O-])CC1 | – | > 10000 | – | > 10000 | – | –
Cc1cccc(C#CC=C2CCN(c3ncccc3[N+](=O)[O-])CC2)n1 | 184 | 0.03 | 0.8 | 0.5 | 448 | 50
CC1(C)CN(c2ccc(C#CC=C3CCN(c4ncccc4[N+](=O)[O-])CC3)cc2)C1=O | – | – | – | > 1000 | – | –
CN1CC(=O)N=C1NC(=O)Nc1cccc(Cl)c1 [FENOBAM ANHYDROUS] | – | 313 | 36.3 | 162 | – | –
O=C(c1ccc(-c2ccccc2)cc1)N1CCN(c2ncccc2[N+](=O)[O-])CC1 | – | > 1000 | – | > 10000 | – | –
Cc1nc(C#Cc2cccnc2)cs1 | > 10000 | – | – | – | – | –
C=Cc1ccc([N+](=O)[O-])c(N2CCN(C(=O)C#Cc3ccccc3)CC2)n1 | 54.2 | 1.3 | 42 | – | – | –
Cc1nc(C#Cc2ccc(-c3cccnc3)nc2)cs1 | > 10000 | – | – | – | – | –
Cc1ccc([N+](=O)[O-])c(N2CCN(C(=O)c3cccc(-c4ccccc4)c3)CC2)n1 | – | > 10000 | – | > 10000 | – | –
Cc1cccc(C#CC=C2CCN(c3ncccc3[N+](=O)[O-])CC2)c1 | 18.6 | 0.4 | 1.8 | 0.3 | 543 | –
O=[N+]([O-])c1cccnc1N1CCC(=CC#Cc2ccccc2)CC1 | 4.8 | 0.6 | 2.8 | 0.4 | 39.3 | –
O=C(C#Cc1ccccc1)N1CCN(c2ncccc2[N+](=O)[O-])CC1 | 96.8 | 0.6 | 0.9 | 0.5 | 271 | –
O=C(C#Cc1ccccc1)N1CCN(c2ccccc2[N+](=O)[O-])CC1 | 69.3 | 1.8 | – | 0.4 | – | –
O=[N+]([O-])c1cccnc1N1CCC(=CC#Cc2cccc(Cl)c2)CC1 | 18.6 | 0.4 | 3.8 | 0.5 | 1340 | –
Cc1cccc(C#C/C=C2/CCCN(c3nc(C)ccc3[N+](=O)[O-])C2)n1 | > 1000 | – | – | 264 | – | –
